# Screening data deposited in PubChem by Johns Hopkins Ion Channel Center.
# TRPC4 act – activators of mouse TRPC4 channel, primary screen, Fluo4 calcium, HEK293 TRPC4beta/mu-opioid cells. B-score at 10 µM. Fluo4 calcium fluorescence; stronger effect = higher value. actives 0.49% (n = 310,000). AID 2237, 2010;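 active = B-score above 5 SD of library B-scores, and initial fluorescence ratio not above library mean plus 5 SD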;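 note: positive B-score marks a calcium rise read as TRPC4 activation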
# Target sequence (Q9QUQ5 whole entry, looked up): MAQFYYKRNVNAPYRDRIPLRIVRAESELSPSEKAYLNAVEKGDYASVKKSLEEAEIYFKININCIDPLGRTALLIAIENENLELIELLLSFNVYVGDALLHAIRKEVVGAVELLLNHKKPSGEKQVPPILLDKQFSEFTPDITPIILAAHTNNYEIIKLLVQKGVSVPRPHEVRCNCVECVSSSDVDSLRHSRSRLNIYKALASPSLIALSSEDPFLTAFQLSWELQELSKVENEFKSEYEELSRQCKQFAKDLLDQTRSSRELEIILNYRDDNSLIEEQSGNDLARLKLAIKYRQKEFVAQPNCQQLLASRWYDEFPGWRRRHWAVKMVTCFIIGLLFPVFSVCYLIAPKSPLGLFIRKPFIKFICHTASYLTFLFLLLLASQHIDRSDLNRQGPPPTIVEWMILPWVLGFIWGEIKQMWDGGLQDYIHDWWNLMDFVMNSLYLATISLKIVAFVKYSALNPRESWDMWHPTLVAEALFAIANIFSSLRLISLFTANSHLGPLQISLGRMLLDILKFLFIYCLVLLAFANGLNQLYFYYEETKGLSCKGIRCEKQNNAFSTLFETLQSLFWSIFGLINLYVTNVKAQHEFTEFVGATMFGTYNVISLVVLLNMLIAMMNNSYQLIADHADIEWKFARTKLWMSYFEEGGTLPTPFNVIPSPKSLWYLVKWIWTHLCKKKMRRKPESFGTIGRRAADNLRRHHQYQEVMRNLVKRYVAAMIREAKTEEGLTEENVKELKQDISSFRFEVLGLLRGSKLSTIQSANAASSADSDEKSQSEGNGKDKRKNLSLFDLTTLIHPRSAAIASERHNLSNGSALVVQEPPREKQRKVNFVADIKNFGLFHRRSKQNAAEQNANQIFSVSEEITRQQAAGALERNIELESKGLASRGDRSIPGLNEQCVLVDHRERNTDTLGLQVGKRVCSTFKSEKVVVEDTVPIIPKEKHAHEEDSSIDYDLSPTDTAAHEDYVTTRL
#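 Material: TRPC4beta and mu-opioid receptor HEK293 stable cells | Incubation: 45 min room-temperature Fluo4 loading, 110 s read | Detection: Kinetic Fluo4 calcium fluorescence | Measure: Integrated baseline-normalised fluorescence ratio, converted to per-well B score | Benchmarks: Low control buffer alone, high control maximal DAMGO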
# TRPC4 PAM – positive allosteric modulators of TRPC4, primary screen, cell-based, mouse TRPC4beta, HEK293 mu-opioid, Fluo-4 calcium; DAMGO EC20, Fluo-4 Ca2+ flux; stronger effect = higher value; B-score at 10 µM; actives 0.42% (n = 310,000);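 active = B-score of calcium response area above 5 SD of library B-scores, with initial fluorescence ratio within 5 SD of library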;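 note: B-score of integrated fluorescence ratio over time as area under calcium response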
# TRPC6 inh – mouse TRPC6 channel inhibitors, primary screen, cell-based, HEK293, membrane potential dye; Short transient receptor potential channel 6 (Mus musculus), Q61143; ACh-evoked depolarization; stronger effect = lower value; B-score at 10 µM; actives 1.1% (n = 310,000); AID 2553, 2010;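 active = B-score under library mean minus 3 SD, initial fluorescence not abnormally high, positive integrated signal ratio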;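 note: B-score derived from integrated fluorescence ratio over the kinetic read; more negative B-score means stronger inhibition of depolarization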
# TRPC4 block – inhibitors of mouse TRPC4 channel, primary screen, Fluo4 calcium, HEK293 TRPC4beta/mu-opioid cells | actives 0.39% (n = 300,000) | Short transient receptor potential channel 4 (Mus musculus), Q9QUQ5 | DAMGO-evoked Fluo4 calcium flux; stronger effect = lower value | B-score at 10 µM;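 active = B-score over 3 SD under the library average, no early fluorescence shift, positive overall ratio signal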
#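 System: stable TRPC4beta/mu-opioid receptor HEK293 cells; Dosing: single-point compound dosing; Measured by: Fluo4 Ca2+ flux fluorescence; Read-out basis: per-well B score of integrated baseline-normalized Fluo4 ratio.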
# Kir21 block – inhibitors of mouse Kir2.1 inward-rectifier potassium channel; AID 1672, 2009; Inward rectifier potassium channel 2 (Mus musculus), P35561; HEK293-Kir2.1, FluxOR thallium flux fluorescence; stronger effect = lower value; actives 0.85% (n = 310,000); B-score at 10 µM;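 active = fluorescence ratio B-score at or below minus 3 SD of library scores, with starting-brightness B-score within 2 SD, cut at about -4.2 in these data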;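 note: channel flux triggered by added potassium and thallium sulfate stimulus; B-score of peak minus minimum fluorescence over baseline after thallium stimulus; more negative B-score means stronger Kir2.1 block with less thallium influx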
# TRPC6 activator – mouse TRPC6 channel activators, primary screen, cell-based, HEK293, membrane potential dye; Short transient receptor potential channel 6 (Mus musculus), Q61143; HEK293-TRPC6 membrane potential dye fluorescence; stronger effect = higher value; B-score at 10 µM; actives 0.13% (n = 310,000);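 active = B-score of the integrated fluorescence ratio above library mean plus 3 SD, and starting fluorescence ratio within library mean plus 5 SD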;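 note: higher score means more depolarization so channel activation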
# * hit, by the source's call; i = inactive. This is a sample that favours compounds with a hit; in the whole collection about 2.9% have one here.
SMILES,TRPC4 act,TRPC4 PAM,TRPC6 inh,TRPC4 block,Kir21 block,TRPC6 activator
COc1nc2ccccc2c(=O)n1-c1ccc(C)cc1,i,i,i,i,-1.38,i
CN(C)c1ccc(/C=C2/C(=N\O)C3CCN2CC3)cc1,i,i,i,i,1.23,i
Cc1nn(C)cc1/C=C1/CC2C3CC=C4CC(O)CCC4(C)C3CCC2(C)C1=O (stereo not given),i,10*,i,i,0.78,i
O=S(=O)(c1ccc(F)cc1)N1CCCCC1c1cccnc1 (stereo not given),i,i,i,i,-4.87*,i
COc1ccc(OCC#CCN2CCCCCC2)cc1,i,i,i,i,0.55,i
CN(C)C(=O)Oc1c(Cl)cc(Cl)c2ccccc12,i,i,i,i,0.32,i
COc1ccc(C(=O)c2nc3ccccc3n2C(C)C)cc1,i,i,i,i,-1.22,i
COc1ccc(CCN)cc1O,43*,i,i,i,0.96,i
[N-]=[N+]=NCCN1CCC(O)CCC1=O (stereo not given),i,i,i,i,0.36,i
CN1CCN(c2ccc([N+](=O)[O-])c(N3CCCCC3)c2)CC1,i,i,i,i,-1.96,i
CN(C)C1(CNC(=O)Nc2ccc(Cl)c(Cl)c2)CCCCC1,91*,i,i,i,-2.19,i
O=c1cccc2n1CC1CC2CN(Cc2cccc(Cl)c2Cl)C1 (stereo not given),i,i,i,i,-7.81*,i
O=[N+]([O-])c1ccc(N2CCNCC2)c2ncccc12,69*,24*,-5.55*,i,0.06,i
CC(NCc1ccc(Cl)c(Cl)c1)C(O)c1ccccc1 (stereo not given),i,i,i,i,-4.6*,i
COc1c(C=C2C(=O)NC(=O)NC2=O)c(CCN(C)C(=O)c2ccccc2)cc2c1OCO2,i,i,i,i,-4.51*,i
CCS(=O)(=O)NC(C)c1nnc2n1-c1ccc(Br)cc1C(c1ccccc1Cl)=NC2 (stereo not given),i,i,i,i,0.79,i
CC1(C)CC(CCNCc2ccc3c(c2)OCO3)(Cc2ccccc2)CCO1 (stereo not given),60*,i,i,i,-2.8,i
CN1CCN(Cc2cc3c(cc2[N+](=O)[O-])OCO3)CC1,i,i,i,i,1.4,i
CN1CCN(c2ccc([N+](=O)[O-])c3cccnc23)CC1,64*,18*,i,i,0.57,i
CC(=O)c1cn(CC(=O)NCCc2c[nH]c3ccccc23)c2ccccc12,i,i,i,i,0.24,i
COc1ccc(C2NCCc3[nH]cnc32)cc1 (stereo not given),175*,i,i,i,-0.05,i
Cc1ccsc1C(=O)C1CCCN(Cc2cnc(N3CCCC3)s2)C1 (stereo not given),i,i,i,i,0.1,i
CCCCCCC(Cl)(Cn1ccnc1)c1ccccc1 (stereo not given),i,i,i,i,-0.24,i
CC1CN(c2ccc([N+](=O)[O-])cc2Cl)CCN1 (stereo not given),63*,66*,i,i,0.06,i
CC(C)(C)C(=O)NC1CCSC1=O (stereo not given),i,i,i,i,-0.06,i
SMILES,TRPC4 act,TRPC4 PAM,TRPC6 inh,TRPC4 block,Kir21 block,TRPC6 activator
O=C1NC(=O)N(c2ccccc2)C(=O)/C1=C/c1ccc(Sc2ccccc2)o1,i,i,i,i,0,i
COc1ccc(C(C)=O)cc1CC(C(=O)c1ccc(C)cc1)N(C)C (stereo not given),i,i,i,i,-1.92,i
O=c1c2ccccc2nc(-c2cccs2)n1-c1ccccc1,i,i,i,i,-1.81,i
CC(C)(C)c1cc([N+](=O)[O-])cc(C(C)(C)C)c1O,i,i,i,i,-1.31,i
Clc1ccc(N2CCNCC2)nn1,i,22*,i,i,-0.04,i
c1ccc2oc(N3CCNCC3)nc2c1,72*,44*,i,i,0.06,i
COc1ccc(C)cc1NC1=NC(C)(C)CS1,i,i,i,-6*,-0.88,i
CC(NS(C)(=O)=O)c1nnc2n1-c1ccc(Br)cc1C(c1ccccc1Cl)=NC2 (stereo not given),i,i,i,i,-0.43,i
CC(C)Oc1ccc(CCN)cc1Cl,i,i,i,i,0.14,i
COc1ccc(CN2CCCC(C(=O)c3ccc(Cl)cc3)C2)c(O)c1 (stereo not given),i,i,i,i,-10.5*,i
O=S(=O)(c1ccc(Cl)cc1)N1CCCCC1c1cccnc1 (stereo not given),i,i,i,i,-8.96*,i
CCOC(=O)C(O)(c1ccc(NC(=S)NC(=O)c2ccc(Cl)cc2Cl)c(C)c1)C(F)(F)F (stereo not given),i,16*,i,i,0.52,i
COc1cccc(-c2nn(CCC#N)cc2C(=O)Nc2ccccc2Cl)c1,i,i,i,i,-0.97,i
N#Cc1ccc(NC(=O)CN2C(=O)NC3(CCCC3)C2=O)cc1Cl,i,i,i,i,-1.99,i
CCC(=O)OC1(Cc2ccc(CC)cc2)CC(C)N(C)CC1C (stereo not given),48*,i,i,-8*,-1.43,i
CCc1c(-c2ccccc2)nc2ccccc2c1C(=O)N1CCC2(CC1)OCCO2,i,i,i,i,0.36,i
C#C[C@@]1(O)CCC2C3CCC4=C/C(=N/OCC(=O)NC(CCC(N)=O)C(=O)O)CC[C@]4(C)C3CC[C@@]21C (stereo not given in full),i,i,i,i,1.77,i
CCCC(=O)NC(Oc1ccc(OC)cc1)C(Cl)(Cl)Cl (stereo not given),i,i,i,i,-5.67*,i
O=S(=O)(c1ccc(F)cc1)N1CCCC1c1cccnc1 (stereo not given),i,i,i,i,-1.51,i
